In ChEMBL document CHEMBL1127809, “Pentamidine congeners. 2. 2-butene-bridged aromatic diamidines and diimidazolines as potential anti-Pneumocystis carinii pneumonia agents” (1994):
Where “and” joins values, the source holds several entries; their conditions need not be identical. Equal entries are not always repeated.

How the values were obtained:
Type in all cases: functional
[1] = tested on: Rattus norvegicus; assay: In vivo anti-Pneumocystis carinii toxicity in rats administered intravenously at 10 mg/kg/day; 0 indicates no local, clinical, histologic toxicity
Summary of the method: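 Host toxicity in immunosuppressed PCP rats dosed iv daily for 2 weeks. Animals were observed daily for health and well-being. Liver and kidney were examined by light microscopy for pathologic changes. Scoring: 0 = no local, clinical or histologic toxicity; 1+ = all survived, some local injection-site toxicity; 2+ = most survived, some severe distress, clinical toxicity and histopathology; 3+ = acute toxicity or decline with <50% deaths; 4+ = ≥50% deaths.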

[2] = species on record: Rattus norvegicus; assay: Anti- Pneumocystis carinii activity was measured as percentage of number of cysts counted per gram of lung tissue
Summary of the method: (§1)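 Immunosuppressed rats with PCP; compound given by daily iv injection over 2 weeks at 10 mg/kg/day, or at 5 or 1 mg/kg/day where shown. Saline is the negative control and pentamidine the positive control. Cysts are counted per gram of lung tissue and expressed as % of the saline-treated control ± SE (n rats). Significance is given as P vs saline or vs pentamidine.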

[3] = species on record: Rattus norvegicus; assay: Anti-Pneumocystis carinii activity was measured as percentage of number of cysts counted per gram of lung tissue; design: concentration or dose not given beside the values; summary of the method: as §1
[4] = tested on: Rattus norvegicus; assay: Anti- Pneumocystis carinii activity was measured as percentage of number of cysts counted per gram of lung tissue at a dose of 5.0 mg/kg/day; summary of the method: as §1
[5] = tested on: Rattus norvegicus; assay: Anti- Pneumocystis carinii activity was measured as percentage of number of cysts counted per gram of lung tissue at a dose of 1 mg/kg/day; summary of the method: as §1
[6] = tested on: Rattus norvegicus; assay: Anti- Pneumocystis carinii activity was measured as percentage of number of cysts counted per gram of lung tissue at a dose of 10 mg/kg/day; summary of the method: as §1

N=C(N)c1ccc(OCCCCCOc2ccc(C(=N)N)cc2)cc1 [PENTAMIDINE]
Toxicity ([1]; route intravenous): 2 | Control [2]: <5.31% and <4.95%

COc1cc(C(=N)N)ccc1OC/C=C\COc1ccc(C(=N)N)cc1OC.Cl.Cl
Toxicity ([1]; route intravenous): 0 | Control [3]: 21.4%

COc1cc(C2=NCCN2)ccc1OC/C=C\COc1ccc(C2=NCCN2)cc1OC.Cl.Cl
Toxicity [1]: Local toxicity | Control [3]: 15.6%

COc1cc(C(=N)N)ccc1OC/C=C/COc1ccc(C(=N)N)cc1OC.Cl
Toxicity [1]: Local toxicity | Control [3]: 35.5%

Cl.Cl.N=C(N)c1ccc(OC/C=C\COc2ccc(C(=N)N)cc2)cc1
Toxicity ([1]; route intravenous): 0 | Control [3]: 1.1%

C(=C\COc1ccc(C2=NCCN2)cc1)/COc1ccc(C2=NCCN2)cc1.Cl.Cl
Toxicity ([1]; route intravenous): 0 | Control [4]: 5.61% | Control [5]: 39.6% | Control [6]: 1.38% | Control [3]: 1.22%

Cl.Cl.N=C(N)c1ccc(OC/C=C/COc2ccc(C(=N)N)cc2)cc1
Toxicity ([1]; route intravenous): 0 | Control [3]: 0.67%

C(=C/COc1ccc(C2=NCCN2)cc1)/COc1ccc(C2=NCCN2)cc1.Cl.Cl
Toxicity ([1]; route intravenous): 0 | Control [3]: 1.22%

COc1cc(C2=NCCN2)ccc1OC/C=C/COc1ccc(C2=NCCN2)cc1OC.Cl.Cl
Toxicity [1]: Toxic | Control [3]: 1.5%
